Read-outs that look alike come from different tables or passages of the source.
Legend:
[1] = Safety and tolerability, tablet single ascending dose study; format: in vivo, human
[2] = Safety and tolerability, capsule and tablet multiple ascending dose study; format: in vivo, human
Summary of the method: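 Double-blind study; 12 per cohort randomized 3:1 to ALZ-801 or placebo. Cohort A fasted capsule: 171 mg once on day 1, twice daily days 2–7, then 256.5 mg days 8–14. Cohort D tablet 265 mg, ages 60–75, fed 30 min pre-dose: once day 1, twice daily days 2–6, once day 7. AEs recorded until follow-up call and coded by MedDRA v18.1.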

[3] = Urine drug recovery, renal clearance and estimate of oral bioavailability; format: in vivo, human; settings: Cohort D, 24-h urine; for CL renal: both, human, urine and plasma, oral, 265 mg, CLr, mean ± SD
Summary of the method: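 Cohort D: 265 mg immediate-release tablet in the fed state (meal 30 min pre-dose), once on day 1, twice daily days 2–6, once on day 7. Urine was collected over 24 h on days 1 and 7 and assayed by LC-MS (LLOQ 30 ng/mL ALZ-801, 100 ng/mL tramiprosate). Renal clearance was calculated as Ae divided by plasma AUC24.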

[4] = Phase I multiple ascending dose study of ALZ-801 capsule and tablet; format: in vivo, human; settings: plasma; for Tmax / half-life / AUC / Cmax: both, human, oral; for half-life: t ½; for Cmax: C max; for lower C max for 265 mg tablet than 256.5 mg capsule: fed state
[5] = Single-dose ALZ-801 immediate-release tablet PK and food effect study; format: in vivo, human; settings: plasma; for Cmax: C max
[6] = cited from earlier work; for ADAS-cog difference compared with placebo: oral tramiprosate
[7] = molecular target: T1, organic anion transporter (OAT) 1 (Homo sapiens, UniProt Q4U2R8); test: Effect on renal transporters; format: in vitro ADME; settings: concentrations up to 100 mM; data on file
T1 sequence (Q4U2R8 1-563): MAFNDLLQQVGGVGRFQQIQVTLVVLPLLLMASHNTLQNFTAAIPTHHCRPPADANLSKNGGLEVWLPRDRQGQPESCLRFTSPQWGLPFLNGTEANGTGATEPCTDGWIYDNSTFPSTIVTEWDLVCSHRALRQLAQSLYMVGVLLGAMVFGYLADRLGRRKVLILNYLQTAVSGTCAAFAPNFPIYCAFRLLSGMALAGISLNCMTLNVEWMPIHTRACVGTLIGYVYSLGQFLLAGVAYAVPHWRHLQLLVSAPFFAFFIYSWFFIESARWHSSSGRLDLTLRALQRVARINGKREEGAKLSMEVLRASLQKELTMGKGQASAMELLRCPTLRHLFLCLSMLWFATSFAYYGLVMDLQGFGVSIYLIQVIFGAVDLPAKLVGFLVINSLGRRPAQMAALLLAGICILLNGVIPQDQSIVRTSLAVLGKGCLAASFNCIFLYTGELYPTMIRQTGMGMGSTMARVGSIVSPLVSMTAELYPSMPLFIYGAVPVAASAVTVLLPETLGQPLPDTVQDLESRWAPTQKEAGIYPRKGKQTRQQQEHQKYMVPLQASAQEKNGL

[8] = Regimen A: 171 mg tablet, fasted, n = 10
[9] = Regimen B: 205 mg tablet, fasted, n = 11
[10] = Regimen C: 205 mg tablet, fed, n = 12
[11] = Part 1: Cohort A, 171 and 256.5 mg capsule, fasted
[12] = Part 1: Cohort B, 256.5 and 340 mg capsule, fasted
[13] = Part 1: Cohort C, 256.5 and 340 mg capsule, fed
[14] = Part 2: Cohort D, 265 mg tablet, fed
[15] = Week 1, Cohort A 171 mg bid, capsule, fasted
[16] = Week 1, Cohort B 256.5 mg bid, capsule, fasted
[17] = Week 1, Cohort C 256.5 mg bid, capsule, fed
[18] = Week 1, Cohort D 265 mg bid, tablet, fed
[19] = Week 2, Cohort A 256.5 mg qd, capsule, fasted
[20] = Week 2, Cohort B 340 mg qd, capsule, fasted
[21] = Week 2, Cohort C 340 mg bid, capsule, fed
[22] = 265 mg, AUC12, plasma, Day 1, fed, ALZ-801 tablet 265 mg (Cohort D), mean ± SD
[23] = 265 mg, AUC12, plasma, Day 7, fed, ALZ-801 tablet 265 mg twice daily (Cohort D), mean ± SD
[24] = 265 mg, AUC24, plasma, Day 1, fed, ALZ-801 tablet 265 mg (Cohort D), mean ± SD
[25] = 265 mg, AUC24, plasma, Day 7, fed, ALZ-801 tablet 265 mg twice daily (Cohort D), mean ± SD
[26] = 265 mg, Day 1, fed, ALZ-801 tablet 265 mg (Cohort D), mean ± SD
[27] = 265 mg, T max, Day 1, fed, ALZ-801 tablet 265 mg (Cohort D), mean ± SD
[28] = 265 mg, T max, Day 7, fed, ALZ-801 tablet 265 mg twice daily (Cohort D), mean ± SD
[29] = 265 mg, Day 7, fed, ALZ-801 tablet 265 mg twice daily (Cohort D), mean ± SD
[30] = 256.5 mg ALZ-801 capsules, day 1
[31] = repeated 256.5 mg ALZ-801 capsules, day 7
[32] = day 7 vs day 1, 171 and 256.5 mg capsules, fasted
[33] = 205 mg ALZ-801 tablets fed (Regimen C) vs fasted

Q: Which results are given for `CC(C)[C@H](N)C(=O)NCCCS(=O)(=O)O` [ALZ-801, 3-(L-valyl) amino-1-propanesulfonic acid]?
A: Chills [1, 8]: 0; Flatulence [1, 8]: 0; Flushing [1, 8]: 0; Gastrointestinal disorders [1, 8]: 4; General disorders and administration site conditions [1, 8]: 0; Headache [1, 8]: 0; Nausea [1, 8]: 4; Nervous system disorders [1, 8]: 0; Somnolence [1, 8]: 0; Subjects reporting AEs [1, 8]: 4; Vascular disorders [1, 8]: 0; Vomiting [1, 8]: 1; Chills [1, 9]: 0; Flatulence [1, 9]: 0; Flushing [1, 9]: 0; Gastrointestinal disorders [1, 9]: 4; General disorders and administration site conditions [1, 9]: 0; Headache [1, 9]: 0; Nausea [1, 9]: 4; Nervous system disorders [1, 9]: 0; Somnolence [1, 9]: 0; Subjects reporting AEs [1, 9]: 4; Vascular disorders [1, 9]: 0; Vomiting [1, 9]: 1; Chills [1, 10]: 0; Flatulence [1, 10]: 0; Flushing [1, 10]: 0; Gastrointestinal disorders [1, 10]: 0; General disorders and administration site conditions [1, 10]: 0; Headache [1, 10]: 0; Nausea [1, 10]: 0; Nervous system disorders [1, 10]: 0; Somnolence [1, 10]: 0; Subjects reporting AEs [1, 10]: 0; Vascular disorders [1, 10]: 0; Vomiting [1, 10]: 0; Subjects reporting AEs ([1]; Regimen D: 342 mg (2 × 171 mg tablets), fed, n = 12): 3; Chills ([1]; Regimen D: 342 mg, fed, n = 12): 0; Flatulence ([1]; Regimen D: 342 mg, fed, n = 12): 0; Flushing ([1]; Regimen D: 342 mg, fed, n = 12): 0; Gastrointestinal disorders ([1]; Regimen D: 342 mg, fed, n = 12): 3; General disorders and administration site conditions ([1]; Regimen D: 342 mg, fed, n = 12): 0; Headache ([1]; Regimen D: 342 mg, fed, n = 12): 0; Nausea ([1]; Regimen D: 342 mg, fed, n = 12): 3; Nervous system disorders ([1]; Regimen D: 342 mg, fed, n = 12): 0; Somnolence ([1]; Regimen D: 342 mg, fed, n = 12): 0; Vascular disorders ([1]; Regimen D: 342 mg, fed, n = 12): 0; Vomiting ([1]; Regimen D: 342 mg, fed, n = 12): 0; onset of nausea ([1]; following fasted dosing): 0.5 to 1 h; onset of nausea ([1]; following fed dosing): 1.5 to 2.5 h; tolerability ([1]; tablet SAD study (Study 3)): well tolerated; incidence of TEAEs ([2]; 265 mg twice daily, fed state): equivalent to placebo; total number of TEAEs ([2]; ALZ-801 dosing in the fasting state): 65; No. of deaths (all causes) [2, 11]: 0; No. of deaths resulting from AEs [2, 11]: 0; Subjects affected by SAE/exposed [2, 11]: 0/9; No. of deaths (all causes) [2, 12]: 0; No. of deaths resulting from AEs [2, 12]: 0; Subjects affected by SAE/exposed [2, 12]: 0/9; No. of deaths (all causes) [2, 13]: 0; No. of deaths resulting from AEs [2, 13]: 0; Subjects affected by SAE/exposed [2, 13]: 0/9; No. of deaths (all causes) [2, 14]: 0; No. of deaths resulting from AEs [2, 14]: 0; Subjects affected by SAE/exposed [2, 14]: 0/9; TEAEs: Nausea [2, 15]: 3 (33.3) cases (%); TEAEs: Vomiting [2, 15]: 0 cases (%); TEAEs: Nausea [2, 16]: 4 (44.4) cases (%); TEAEs: Vomiting [2, 16]: 2 (22.2) cases (%); TEAEs: Nausea [2, 17]: 5 (55.6) cases (%); TEAEs: Vomiting [2, 17]: 2 (22.2) cases (%); TEAEs: Nausea [2, 18]: 3 (33.3) cases (%); TEAEs: Vomiting [2, 18]: 1 (11.1) cases (%); TEAEs: Nausea [2, 19]: 3 (33.3) cases (%); TEAEs: Vomiting [2, 19]: 0 cases (%); TEAEs: Nausea [2, 20]: 0 cases (%); TEAEs: Vomiting [2, 20]: 2 (22.2) cases (%); TEAEs: Nausea [2, 21]: 0 cases (%); TEAEs: Vomiting [2, 21]: 0 cases (%); tolerability ([2]; doses of up to 340 mg twice daily): well tolerated; Mean Ae ([3]; Day 1, ALZ-801 tablet 265 mg): 22.5 mg; Mean Ae ([3]; Day 7, ALZ-801 tablet 265 mg): 24.1 mg; CL renal ([3]; Day 1, ALZ-801 tablet 265 mg): 36.4 ± 10.7 mL/min; CL renal ([3]; Day 7, ALZ-801 tablet 265 mg): 35.9 ± 19.9 mL/min; Tmax ([4]; 256.5 mg, T max, ALZ-801 capsule 171 and 256.5 mg, day 1, fasted): 0.5 h; Tmax ([4]; 256.5 mg, Tmax, Cohort C, capsule, fed, 256.5 mg QD, Day 1, median (range)): ~1 h; half-life ([4]; 256.5 mg, ALZ-801 capsule 171 and 256.5 mg, day 1, fasted): ~60 min; AUC [4, 22]: 10300 ng·h/mL; AUC [4, 23]: 11200 ng·h/mL; AUC [4, 24]: 10300 ng·h/mL; AUC [4, 25]: 11200 ng·h/mL; Cmax [4, 26]: 4960 ± 2650 ng/mL; Tmax [4, 27]: 2.45 ± 0.848 h; Tmax [4, 28]: 2.11 ± 0.553 h; half-life [4, 26]: 63 ± 9.6 min; half-life [4, 29]: 66.6 ± 15.8 min; Tmax ([4]; 340 mg, T max, day 14, dosing in the fasted state): ~0.5 h; half-life ([4]; irrespective of dosing regimen and day): ~60 min; lower C max in fed than fasted state [4, 30]: 25%; lower C max for 265 mg tablet than 256.5 mg capsule ([4]; day 1): 22%; lower C max in fed than fasted state [4, 31]: 30%; half-life ([5]; human, oral): < 60 min; Tmax ([5]; human, oral, 171 mg): 1 h; Tmax ([5]; human, oral, 205 mg): 0.5 h

Q: Which results are given for `NCCCS(=O)(=O)O` [tramiprosate, 3-amino-1-propanesulfonic acid]?
A: ADAS-cog difference compared with placebo ([6]; APOE4 carriers): 2 point; ADAS-cog difference compared with placebo ([6]; APOE4 homozygous (APOE4/4) patients): 4 point; CSF drug levels ([6]; oral tramiprosate 150 mg twice daily for 78 weeks): 60 nM; mean plasma exposure AUC12 ([6]; tramiprosate 150 mg twice daily, 78 weeks, phase III): 4429 ng·h/mL; effect on renal transporter [7]: no effect; Mean Ae ([3]; Day 1, ALZ-801 tablet 265 mg): 44.0 mg; Mean Ae ([3]; Day 7, ALZ-801 tablet 265 mg): 58.4 mg; CL renal ([3]; Day 1, ALZ-801 tablet 265 mg): 201 ± 48.2 mL/min; CL renal ([3]; Day 7, ALZ-801 tablet 265 mg): 194 ± 85.1 mL/min; AUC [4, 22]: 3300 ± 608 ng·h/mL; AUC [4, 23]: 4100 ± 687 ng·h/mL; AUC [4, 24]: 3650 ± 670 ng·h/mL; AUC [4, 25]: 5020 ± 859 ng·h/mL; Cmax [4, 26]: 759 ± 163 ng/mL; Cmax [4, 29]: 865 ± 172 ng/mL; Tmax [4, 27]: 3.56 ± 0.88 h; Tmax [4, 28]: 2.9 ± 0.603 h; half-life [4, 26]: 536 ± 81 min; half-life [4, 29]: 2170 ± 249 min; lower C max in fed than fasted state [4, 30]: approximately 13%; accumulation ratio AUC12 [4, 32]: 1.3; accumulation ratio C max [4, 32]: 1.2; lower C max for 265 mg tablet than 256.5 mg capsule ([4]; day 1): approximately 12%; lower C max for 265 mg tablets than 256.5 mg capsules ([4]; fed, day 7): 11%; lower C max in fed than fasted state [4, 31]: ~18%; half-life ([5]; human, oral, 171 mg): 774 min; Tmax ([5]; human, oral, 205 mg): 1.5 h; half-life ([5]; human, oral, 205 mg): 990 min; AUC(0-t) ([5]; human, oral, 205 mg, AUCt, 205 mg ALZ-801 tablets, fed (Regimen C)): 2990 ng·h/mL; Cmax ([5]; human, oral, 205 mg, 205 mg ALZ-801 tablets, fed (Regimen C)): 638 ng/mL; Cmax ([5]; human, oral, 342 mg, 342 mg ALZ-801 tablets, fed (Regimen D)): 978 ng/mL; delay of T max with food [5, 33]: approximately 30 min; reduced C max with food [5, 33]: 17%; fold increase in C max for 1.7-fold increase in dose ([5]; 342 mg (Regimen D) vs 205 mg ALZ-801 tablets, fed): 1.5 fold; interindividual variability for exposure ([5]; ALZ-801 tablet, fed and fasted states): 20–35%
